The campaign covered roughly 330,000 compounds. About 2,400 (0.73%) were called active. Rule for the calls: active = inhibition of at least 40% at 20 µM; inactive = the rest. This excerpt belongs to a sample that is enriched for actives.

Chain of Apoptotic protease-activating factor 1 (Homo sapiens) (O14727 whole entry, looked up): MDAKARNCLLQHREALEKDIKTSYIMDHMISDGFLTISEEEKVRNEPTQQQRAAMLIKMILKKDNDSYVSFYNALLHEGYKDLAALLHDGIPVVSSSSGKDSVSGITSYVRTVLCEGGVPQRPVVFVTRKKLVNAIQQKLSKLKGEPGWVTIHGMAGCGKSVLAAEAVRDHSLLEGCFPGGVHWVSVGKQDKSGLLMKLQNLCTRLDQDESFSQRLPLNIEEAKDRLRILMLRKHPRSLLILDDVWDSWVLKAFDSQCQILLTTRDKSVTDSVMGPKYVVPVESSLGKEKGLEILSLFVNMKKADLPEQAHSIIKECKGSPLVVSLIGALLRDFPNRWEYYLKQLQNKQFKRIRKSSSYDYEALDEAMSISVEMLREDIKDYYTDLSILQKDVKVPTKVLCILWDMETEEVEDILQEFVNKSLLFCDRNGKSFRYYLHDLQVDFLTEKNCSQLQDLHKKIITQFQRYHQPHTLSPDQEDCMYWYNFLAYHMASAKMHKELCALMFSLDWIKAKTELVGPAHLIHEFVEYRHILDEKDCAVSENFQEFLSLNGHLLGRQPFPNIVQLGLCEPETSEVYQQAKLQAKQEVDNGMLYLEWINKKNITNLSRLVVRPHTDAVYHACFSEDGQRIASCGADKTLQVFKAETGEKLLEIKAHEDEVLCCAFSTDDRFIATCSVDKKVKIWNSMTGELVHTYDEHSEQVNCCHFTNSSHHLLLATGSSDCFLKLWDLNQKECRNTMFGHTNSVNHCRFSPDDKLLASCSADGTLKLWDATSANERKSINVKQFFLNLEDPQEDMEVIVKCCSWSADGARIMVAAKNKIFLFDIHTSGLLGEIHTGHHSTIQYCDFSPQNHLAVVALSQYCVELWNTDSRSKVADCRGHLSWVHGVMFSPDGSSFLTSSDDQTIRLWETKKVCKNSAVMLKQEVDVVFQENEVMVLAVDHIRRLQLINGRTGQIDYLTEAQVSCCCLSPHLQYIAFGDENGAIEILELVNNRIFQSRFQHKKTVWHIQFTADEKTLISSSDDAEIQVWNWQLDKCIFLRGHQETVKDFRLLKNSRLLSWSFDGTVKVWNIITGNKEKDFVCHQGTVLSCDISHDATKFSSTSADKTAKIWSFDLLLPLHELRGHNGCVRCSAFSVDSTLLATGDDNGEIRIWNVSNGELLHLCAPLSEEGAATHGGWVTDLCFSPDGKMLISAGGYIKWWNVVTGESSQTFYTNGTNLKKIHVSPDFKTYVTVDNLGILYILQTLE

The test addresses Apoptotic protease-activating factor 1 (Homo sapiens) (UniProt O14727). Kind of test: inhibitors of human Apaf-1 apoptosome, primary screen, biochemical, DEVD-Rh110 fluorescence, uHTS (AID 489030).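 Note: plate controls were DMSO wells for no effect and DEVD-CHO caspase inhibitor wells for full effect.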 Particulars: reconstituted apoptosome caspase-3 activity, at 20 µM, active compounds read high. Put shortly:
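System: Apoptosome proteins | Medium: Hepes pH 7.5 with detergent and BSA | Also added: Cytochrome c trigger plus (Z-DEVD)2-Rh110 caspase-3 substrate | Incubation: 30 min compound preincubation, 50 min activation, room temperature | Detection: Rhodamine 110 fluorescence at Ex 480/Em 540 nm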
By inhibition is commonly meant the relative decrease from the control value, in per cent. Turning to `O=C1NNC(c2ccccc2)=N/C1=C\c1ccc(Cl)cc1`, the inhibition was 50.6% (active).

As for `Cc1[nH][nH]c(=O)c1C(c1ccc(-c2ccc(Cl)cc2)o1)c1c(C)[nH][nH]c1=O`, the inhibition was 85.8% (active).

As for `NC(N)=N/N=C/c1ccc(OCc2ccc(Cl)cc2Cl)cc1`, the inhibition is 65.5% (active).

For the compound `COc1nc(NC2CCCCC2)nc(N2CCCCCC2)n1`, the inhibition is 15.5% (inactive).

For `O=C(NCCCNCc1ccccc1)c1ccc(/C=N/O)nc1`, the inhibition was 6.05% (inactive).

As for `COc1cc(/C=C2/C(=O)NN(c3cccc(Cl)c3)C2=O)cc(Br)c1O`, the inhibition is 5.53% (inactive).

Regarding `O=C(CCC(=O)OCC(F)(F)C(F)F)NCc1ccccc1`, the inhibition was -13% (inactive).

On to `Cc1ccc2c(c1)C1CN(C)CCC1N2S(=O)(=O)c1ccc(Oc2ccc([N+](=O)[O-])cc2)cc1` (stereo unspecified), for which the inhibition was 59.9% (active).

Consider `O=C1C(Cl)=C(N2CCOCC2)C(=O)N1c1ccccc1`, for which the inhibition is -17.1% (inactive).

With `CCOC(=O)N1CCC(NC(=O)CCc2ccccc2)CC1`, the inhibition was -3.62% (inactive).

`C#CCOCCOCCOCCNc1nc(N2CCN(C(=O)C([C@@H](C)O)n3cc([C@@H](N)CCCCN)nn3)CC2)nc(N2CCN(C(=O)[C@H](CCCCN)n3cc(CN)nn3)CC2)n1` (stereo partly specified): the inhibition was 42.2% (active).

Consider `C#CCOCCOCCOCCNc1nc(N2CCN(C(=O)CCCCCCCCCCNC(=O)[C@H]([C@@H](C)CC)n3cc(CCCCN=C(N)N)nn3)CC2)nc(N2CCN(C(=O)CCCCCCCCCCNC(=O)[C@H](CO)n3cc(CCCSC)nn3)CC2)n1`, for which the inhibition was 59.2% (active).

For `COC(=O)[C@@H](Cc1ccccc1)NC(=O)NCCc1ccccc1`, the inhibition is -5.88% (inactive).

Turning to `C=CCNc1nc(N)c(C(=C(C#N)C#N)c2ccccc2)s1`, the inhibition is 10.1% (inactive).

Take `CCOC(=O)Cc1cc(=O)[nH]c(/N=C(\N)Nc2ccc(OC)cc2)n1`: the inhibition was -3.54% (inactive).

Consider `COc1cccc(OCc2nnc3n2N=C(c2ccccc2)C(CC(=O)O)S3)c1` (stereo unspecified), for which the inhibition was -0.294% (inactive).

On to `C#CCOCCOCCOCCNc1nc(N2CCN(C(=O)[C@H](CCCN=C(N)N)n3cc(C(N)[C@@H](C)CC)nn3)CC2)nc(N2CCN(C(=O)[C@H](CO)n3cc([C@@H](N)C(C)C)nn3)CC2)n1` (stereo partly specified), for which the inhibition was 1.97% (inactive).

Turning to `Cc1cc(OCc2cc(C(=O)NCc3cc(C(C)C)no3)no2)cc(C)c1Cl`, the inhibition is 17.4% (inactive).

Turning to `CC(OC(=O)c1ccc(NS(=O)(=O)c2ccc3[nH]c(=O)[nH]c3c2)cc1)C(=O)Nc1cccc(Cl)c1Cl` (stereo unspecified), the inhibition is 14% (inactive).

As for `CCC(=O)Nc1ccc2nn(-c3ccc(F)cc3)nc2c1`, the inhibition was 17.5% (inactive).

As to `CCOC(=O)c1ccc2c(c1)nc(SCC(=O)NC(C)C)n2CC`, the inhibition was -14.5% (inactive).

For `CCCCn1c(N)c(N(CC(C)C)C(=O)c2cccc(S(=O)(=O)N3CCN(C(C)=O)CC3)c2)c(=O)[nH]c1=O`, the inhibition was 6.93% (inactive).

Take `O=C(OCc1ccccc1F)c1ccc2c(c1)OCCO2`: the inhibition is 9.05% (inactive).

Turning to `COc1ccccc1C1C(C#N)=C(N)Oc2c1c(-c1ccccc1)nn2-c1ccccc1` (stereo unspecified), the inhibition was 42.2% (active).

On to `COc1ccc(NC(=O)CCNS(=O)(=O)c2ccc3c(c2)c(=O)n(C)c(=O)n3C)cc1OC`, for which the inhibition was -6.12% (inactive).

For the compound `c1ccc(C2CNCc3c2ccc2ccccc32)cc1` (stereo unspecified), the inhibition was 13.6% (inactive).

With `Cc1ccc2c(c1)C1CN(C)CCC1N2S(=O)(=O)c1cccc(F)c1` (stereo unspecified), the inhibition was 1.11% (inactive).

As to `CCOc1cc(CNCCN(C)C)c(Cl)cc1OCC(=O)NCCc1ccccc1`, the inhibition is 13.1% (inactive).

For the compound `O=C(CN1CCN(C2CCCCC2)CC1)Nc1ccccc1N1CCCCC1`, the inhibition was 6.34% (inactive).

Consider `Cc1occc1C(=O)N/N=C/c1ccc(-c2cccc([N+](=O)[O-])c2)o1`, for which the inhibition is 10.6% (inactive).

As to `O=C(N/N=C\c1cc(Br)c(Br)o1)C1COc2ccccc2O1` (stereo unspecified), the inhibition is 6.95% (inactive).

For the compound `Cc1cc(N2CCCC2)ccc1NC(=O)COc1ccc(Cl)cc1`, the inhibition is 62.2% (active).

On to `Cc1c(C)n(Cc2ccc(Cl)cc2)c2ccc(C(=O)NCCCN3CCOCC3)cc12`, for which the inhibition was 25.9% (inactive).

Regarding `CC(=O)N=c1ncn(CC(COC(C)=O)OC(C)=O)c2nc[nH]c12` (stereo unspecified), the inhibition is 74.2% (active).

In the case of `CC(CN1CCOCC1)OC(=O)c1ccc(C(C)(C)C)cc1` (stereo unspecified), the inhibition is 15.5% (inactive).

In the case of `Cc1ccc(F)cc1NC(=O)Cc1nn(C)c(=O)c2ccccc12`, the inhibition is -8.15% (inactive).

On to `CCC(CO)Oc1cc(NC(=O)c2cccc(F)c2)c2ncn(C(C)C)c2c1` (stereo unspecified), for which the inhibition was 17.6% (inactive).

In the case of `NS(=O)(=O)c1ccc(N2C(=O)C3C4CC(C(Br)C4Br)C3C2=O)cc1` (stereo unspecified), the inhibition was 4.73% (inactive).

In the case of `CCCCN(CC)CCNC(=O)c1[nH]c(C)c(C(C)=O)c1C`, the inhibition is 2.1% (inactive).

Take `CCCCCCCCCCOC(=O)Cn1c(COc2ccc(C)cc2)[n+](C)c2ccccc21`: the inhibition was 77.7% (active).

With `COc1ccc(/C=C2/C(=O)OCc3cc(OC)c(OC)cc32)c(OC)c1`, the inhibition is 6.28% (inactive).

`O=S(=O)(c1ccc(Br)cc1)N1CCC(c2nc3ccccc3[nH]2)CC1`: the inhibition is 6.06% (inactive).

As for `Cc1c(CCC(=O)O)c(=O)oc2cc3occ(-c4ccccc4)c3cc12`, the inhibition was -15.7% (inactive).

Consider `COc1ccc(Cn2cccc(NC(=O)Nc3ccc(C#N)cc3)c2=O)cc1`, for which the inhibition is -0.047% (inactive).

As to `c1ccc(CSc2nnc(-c3ccco3)c(-c3ccco3)n2)cc1`, the inhibition is 49.6% (active).

Consider `COc1cc(OC)cc(-c2c(-c3cccs3)c3cc(-c4ccc(OC)cc4F)ccc3n2C)c1`, for which the inhibition was 11.7% (inactive).

For `O=C(COc1ccccc1[N+](=O)[O-])N/N=C/c1ccc[nH]1`, the inhibition was -17.6% (inactive).

For the compound `CCOc1ccc(N2CC(C(=O)N/N=C/c3sccc3C)CC2=O)cc1` (stereo unspecified), the inhibition is -13.2% (inactive).

Regarding `COc1ccc(S(=O)(=O)/N=C2\C=C(NS(=O)(=O)c3ccccc3)C(=O)c3ccccc32)cc1`, the inhibition was 79.2% (active).

Turning to `CCSc1sc(CC)cc1C=O`, the inhibition was -7.54% (inactive).

For `O=C(CO/N=C/c1ccccc1OC(F)F)NC1CCCC1`, the inhibition was 0.277% (inactive).

With `C=CCn1c(N)c(C(=O)OCC(C)C)c2nc3ccccc3nc21`, the inhibition is 54.1% (active).

With `O=C1CCNCCN1[C@H](CO)Cc1ccccc1`, the inhibition is -9.83% (inactive).

For `COCCNc1nc(-n2nc(C)cc2C)nc2sc3c(c12)CCCC3`, the inhibition was 8.1% (inactive).

For `O=C(Cc1cc(=O)[nH][nH]1)N/N=C/c1ccccc1[N+](=O)[O-]`, the inhibition is 40.8% (active).

In the case of `O=C(COC(=O)C1(c2ccc(F)cc2)CCCC1)N1CCNC1=O`, the inhibition is -3.12% (inactive).

Turning to `CCOC(=O)c1ccc(NC(=O)c2c(NCc3ccccc3)[nH]c(=O)[nH]c2=O)cc1`, the inhibition was 3.08% (inactive).

As for `C/C(=N\NC(=O)c1cc(-c2ccc(O)cc2)nc2ccccc12)c1cccnc1`, the inhibition is 7.65% (inactive).

As for `CCN1C(=S)N[C@@H](CCc2ccccc2)[C@H](C(=O)OC)[C@H]1C`, the inhibition is -4.74% (inactive).

As to `Cc1cc(C)cc(OCC(=O)Nc2ccc(N3CCOCC3)cc2N2CCOCC2)c1`, the inhibition was 21.9% (inactive).

As for `Cc1c(NS(=O)(=O)c2cc(C(=O)NCCc3ccc(F)cc3)cc(Cl)c2Cl)c(=O)n(-c2ccccc2)n1C`, the inhibition was 16% (inactive).
